Where a name gives a salt, the structure may show the parent alone. Read-outs that look alike come from different tables or passages of the source.

The values below come from article PMC2646813 (Journal of biomolecular screening, 2008).

The target in experiment [1] is T1, PPARαΔAB (Mus musculus, UniProt P23204).
T1 sequence (P23204 101-468 limits assumed): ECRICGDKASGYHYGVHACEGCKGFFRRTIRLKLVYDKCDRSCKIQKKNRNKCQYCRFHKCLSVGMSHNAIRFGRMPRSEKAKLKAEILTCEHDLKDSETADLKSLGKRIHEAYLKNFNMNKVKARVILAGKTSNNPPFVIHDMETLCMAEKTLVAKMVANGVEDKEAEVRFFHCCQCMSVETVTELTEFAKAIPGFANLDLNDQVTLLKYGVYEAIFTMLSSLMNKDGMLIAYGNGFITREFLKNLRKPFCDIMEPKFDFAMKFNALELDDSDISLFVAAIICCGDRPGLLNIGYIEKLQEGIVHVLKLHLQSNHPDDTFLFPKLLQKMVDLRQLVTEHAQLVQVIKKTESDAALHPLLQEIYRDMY
Nature of the experiment: Primary drug-screening assay: restoration of BODIPY-C16-CoA. It is filed as binding, murine. The settings on record: 20 mM glucose; for Recovery (ability to restore acyl-CoA binding): compound 1.25 μM, 10 nM BODIPY-C16-CoA, 200 nM PPARαΔAB.

Experiment [2] has as its target T1, PPARαΔAB. It is filed as binding, murine. The essentials:
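Intrinsic aromatic fluorescence quenching. 0.1 μM murine PPARαΔAB in 20 mM glucose in PBS titrated with test compound. Excitation 280 nm, emission 300–380 nm. Corrected for buffer, compound fluorescence and solvent. Kd calculated from maximal intensities, with double-reciprocal plots. Mean ± SEM, n = 3–4.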

The target in another experiment is T2, PPARα (Mus musculus, UniProt P23204).
T2 sequence (P23204 1-468): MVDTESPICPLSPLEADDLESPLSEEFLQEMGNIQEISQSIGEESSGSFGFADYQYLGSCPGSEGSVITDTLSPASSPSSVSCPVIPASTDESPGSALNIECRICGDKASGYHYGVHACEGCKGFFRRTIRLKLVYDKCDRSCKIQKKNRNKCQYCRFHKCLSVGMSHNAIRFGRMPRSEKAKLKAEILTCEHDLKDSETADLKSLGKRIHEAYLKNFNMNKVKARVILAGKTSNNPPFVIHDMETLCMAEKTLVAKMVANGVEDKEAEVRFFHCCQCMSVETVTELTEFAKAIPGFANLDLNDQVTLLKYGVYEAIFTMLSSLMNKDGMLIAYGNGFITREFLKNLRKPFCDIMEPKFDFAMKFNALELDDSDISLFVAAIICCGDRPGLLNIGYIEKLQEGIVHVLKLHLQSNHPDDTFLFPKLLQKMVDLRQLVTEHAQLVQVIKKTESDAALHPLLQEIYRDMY
Nature of the experiment: Transactivation assay, acyl-CoA oxidase reporter. It counts as cell-based. The settings on record: for Increase of PPARα transactivation (percentage change from no-compound control): basal, absence of glucose (Fig. 2C open bars); for Effect on clofibrate-induced PPARα transactivation: absence of glucose (Fig. 2D open bars). The method, boiled down: (§1)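 COS-7 cells in 24-well plates transfected with 0.4 μg full-length pSG5-PPARα, alone or with pSG5-mRXRα; 0.4 μg PPRE3-TK-LUC reporter; 0.04 μg pRL-CMV. Then serum-free, glucose-free DMEM for 2 h. Compound (10 μM) added at 0 or 20 mM glucose, ±10 μM clofibrate, for 24 h. Firefly luciferase normalized to Renilla. Results given as percentage of clofibrate-induced PPARα activity, or percentage change from no-compound control; mean ± SEM, n = 3.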

The target of a further experiment is T3, PPARα-RXRα heterodimers (Mus musculus, UniProt P23204).
T3 sequence (P23204 1-468): T2 sequence (P23204 1-468)
T3 sequence (P28700 1-467 partner): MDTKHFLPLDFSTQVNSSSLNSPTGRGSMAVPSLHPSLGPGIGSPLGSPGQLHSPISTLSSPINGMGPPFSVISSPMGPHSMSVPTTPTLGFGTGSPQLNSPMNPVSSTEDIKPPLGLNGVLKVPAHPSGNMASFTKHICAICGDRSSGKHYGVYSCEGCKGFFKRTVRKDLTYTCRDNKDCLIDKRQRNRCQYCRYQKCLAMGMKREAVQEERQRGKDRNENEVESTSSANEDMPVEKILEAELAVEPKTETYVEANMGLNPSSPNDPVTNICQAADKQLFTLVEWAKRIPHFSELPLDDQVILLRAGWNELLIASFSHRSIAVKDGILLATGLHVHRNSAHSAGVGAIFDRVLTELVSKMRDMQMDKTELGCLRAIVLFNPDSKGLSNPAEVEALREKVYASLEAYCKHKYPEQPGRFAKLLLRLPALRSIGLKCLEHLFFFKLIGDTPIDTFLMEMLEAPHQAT
The experiment can be described thus: Transactivation assay, acyl-CoA oxidase reporter. It counts as cell-based. The method, boiled down: as §1

The target in experiment [3] is T1, PPARαΔAB. Nature of the experiment: PPARα binding assays to BODIPY-C16 fatty acid or fatty acyl-CoA. More on the design: species or system murine. The settings on record: high glucose (20 mM). The essentials: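 50 nM BODIPY-C16 or BODIPY-C16-CoA prebound to 100 nM murine PPARαΔAB, then titrated with glucose. Excitation 460 nm, emission 490–540 nm. Background-corrected maximal intensities expressed as percentage change in binding versus the no-glucose control.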

The target of experiment [4] is T1, PPARαΔAB. The experiment can be described thus: Circular dichroism, PPARα secondary structure. More on the design: species or system murine. The settings on record: 20 mM glucose, 0.8 μM PPARαΔAB; mean ± SEM (n = 4). The essentials:
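Murine PPARαΔAB (N-terminal truncation), expressed in E. coli BL21(DE3)pLysS and purified, at 0.8 μM with 0 or 20 mM glucose. Ten CD scans averaged per spectrum. Secondary structure fractions estimated by SELCON3, CDSSTR and CONTIN/LL. Mean ± SEM, n = 4; Student's t-test.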

Setting [5] is: read-out: Kd (binding affinity of PPARα for each compound), 0.1 μM PPARαΔAB in 20 mM glucose in PBS, mean ± SEM (n = 3–4).
Setting [6] is: compound 10 μM, 10 μM clofibrate, 20 mM glucose (Fig. 2F).
Where [7] appears, read: compound 10 μM, 10 μM clofibrate.

For `CC(=O)N[C@@H]1[C@@H](O)[C@H](O)[C@@H](CO)O[C@@H]1O` [Acetylglucosamine], the “Recovery (ability to restore acyl-CoA binding)” value (shortened to “Recovery”) at PPARαΔAB [1] amounted to 63.8%. The Kd at PPARαΔAB [2] (setting [5]) amounted to 33.3 ± 3 nM. Moreover, the “Increase of PPARα transactivation (percentage change from no-compound control)” value at PPARα (compound 10 μM) was no less than 50%.
Consider `CCCC1O[C@@H]2C[C@H]3[C@@H]4CCC5=CC(=O)C=C[C@]5(C)[C@H]4[C@@H](O)C[C@]3(C)[C@]2(C(=O)CO)O1` (stereo partly drawn) [Budesonide], for which, at PPARαΔAB [1], the “Recovery” value is reported as 82.0%. The same molecule yielded an equilibrium dissociation constant (Kd) at PPARαΔAB [2] of 26.3 ± 3.2 nM. In addition, the “Effect on clofibrate-induced PPARα-RXRα activity” value at PPARα-RXRα heterodimers (setting [6]) is “significantly decreased”.
In the case of `CCOC(=O)[C@H](CCc1ccccc1)N[C@@H](C)C(=O)N1CCC[C@H]1C(=O)O` [Enalapril maleate], at PPARαΔAB [1], the “Recovery” value is 64.7%. The molecule further registered a Kd at PPARαΔAB [2] of 26.3 ± 2.8 nM.
Consider `CC(=O)O[C@@H]1C[C@H]2C(C)(C)C(=O)C=C[C@]2(C)[C@H]2CC[C@@]3(C)[C@H](c4ccoc4)OC(=O)[C@H]4O[C@]43[C@@]21C` [Gedunin], for which the “Recovery” value at PPARαΔAB [1] is 62.3%. The molecule further registered a Kd at PPARαΔAB [2] of 21.9 ± 1.8 nM. On PPARα (setting [7]), the “Effect on clofibrate-induced PPARα transactivation” value is given as “decreases”. Also, at PPARα (compound 10 μM, with or without glucose (Fig. 2C)), the “Effect on basal PPARα activity” value is “significantly reduced”. The “Effect on clofibrate-induced PPARα-RXRα activity” value on PPARα-RXRα heterodimers (setting [6]) was “significantly decreased”; at PPARα-RXRα heterodimers (compound 10 μM, 10 μM clofibrate, absence of glucose (Fig. 2F)), “significantly affected activity”. Besides, on PPARα-RXRα heterodimers (compound 10 μM, with or without glucose (Fig. 2E)), the “Effect on basal PPARα-RXRα heterodimer activity” value was “decreased activity”.
Take `CN1[C@@H]2CC[C@H]1C[C@@H](OC(=O)[C@H](CO)c1ccccc1)C2` [Hyoscyamine]: the “Recovery” value at PPARαΔAB [1] came to 86.4%. In addition, the Kd at PPARαΔAB [2] was 14.8 ± 2.8 nM.
As for `NC(=O)c1cnccn1` [Pyrazinamide], the “Recovery” value on PPARαΔAB [1] was found to be 68.6%. Also, the dissociation constant (Kd) on PPARαΔAB [2] worked out at 28.4 ± 2.3 nM. For the same molecule, on PPARα-RXRα heterodimers (setting [6]), the “Effect on clofibrate-induced PPARα-RXRα activity” value was “significantly decreased”.
With `O=C1NS(=O)(=O)c2ccccc21` [Saccharin], the “Recovery” value at PPARαΔAB [1] worked out at 81.3%. On PPARαΔAB [2], this molecule had a Kd of 22.5 ± 2 nM. Also, the “Effect on clofibrate-induced PPARα transactivation” value at PPARα (setting [7]) was “significant increases”.
As to `NC(=O)c1ccccc1O` [Salicylamide], the “Recovery” value at PPARαΔAB [1] is given as 83.1%. The molecule also came in with a Kd at PPARαΔAB [2] of 25.8 ± 6 nM.
For the molecule `CN=C(N)NCCC[C@H](N)C(=O)O.Cl` [Targinine hydrochloride, reference compound], on PPARαΔAB [1], the “Recovery” value was 67.5%. For the same molecule, at PPARαΔAB [2] (setting [5]), the Kd was found to be 33.5 ± 3.5 nM. Besides, the “Increase of PPARα transactivation (percentage change from no-compound control)” value on PPARα (compound 10 μM) is no less than 50%. Besides, the “Effect on clofibrate-induced PPARα-RXRα activity” value at PPARα-RXRα heterodimers (setting [6]) is reported as “significantly decreased”.
On to `c1ccc(CC2=NCCN2)cc1` [Tolazoline hydrochloride], for which the “Recovery” value on PPARαΔAB [1] came to 73.9%. Also, on PPARαΔAB [2], the Kd was 31.4 ± 3.6 nM.
Consider `Cc1ccc(C(=O)c2ccc(CC(=O)O)n2C)cc1` [Tolmetin sodium, reference compound], for which the “Recovery” value at PPARαΔAB [1] came to 97.1%. The same molecule gave a Kd at PPARαΔAB [2] of 35.1 ± 3.7 nM. Also, the “Increase of PPARα transactivation (percentage change from no-compound control)” value on PPARα (compound 10 μM) is given as no less than 50%. In addition, the “Effect on clofibrate-induced PPARα-RXRα activity” value on PPARα-RXRα heterodimers (setting [6]) is “significantly decreased”.
On to `NCCCC(=O)O` [g-aminobutyric acid], for which the “Recovery” value on PPARαΔAB [1] worked out at 85.5%. Also, the Kd at PPARαΔAB [2] (setting [5]) amounted to 29.5 ± 4.1 nM.
Consider `OC[C@H]1OC(O)[C@H](O)[C@@H](O)[C@@H]1O` (stereo partly drawn) [glucose], for which, on PPARαΔAB [1] (plate assay controls), the “Decrease in BODIPY-C16-CoA fluorescence intensity” value is reported as ~ 30%. Besides, on PPARαΔAB [3] (50 nM BODIPY-C16, 100 nM PPARαΔAB (Fig. 1D)), the “Effect of glucose on BODIPY-C16 (fatty acid) binding to PPARα” value is “not affected”. Besides, the “Effect of glucose on BODIPY-C16-CoA binding to PPARα” value at PPARαΔAB [3] (50 nM BODIPY-C16-CoA, 100 nM PPARαΔAB (Fig. 1C, 1D)) was “significantly decreased”. Moreover, the “Increase of transactivation by glucose over clofibrate alone” value at PPARα (10 μM clofibrate, 20 mM glucose, PPARα alone (Fig. 2B)) is on record as 3- to 4 fold. Besides, the “Effect of glucose on basal transactivation” value on PPARα (20 mM glucose, no other ligand, PPARα alone (Fig. 2A)) was “no significant effect”. Besides, the “Increase of transactivation by glucose over clofibrate alone” value at PPARα-RXRα heterodimers (10 μM clofibrate, 20 mM glucose, PPARα-RXRα heterodimers (Fig. 2B)) was 3- to 4 fold. Also, the “Effect of glucose on basal transactivation” value at PPARα-RXRα heterodimers (20 mM glucose, no other ligand (Fig. 2A)) was “increased activity”. Also, at PPARαΔAB [4], the Turns is reported as 20.2 ± 0.7%; the Unordered came to 30.7 ± 0.8 %; the “α-Helices Distorted, Hd” value is reported as 10.8 ± 0.3 %; the “α-Helices Regular, Hr” value was 14.3 ± 0.3 %. On PPARαΔAB [4], the “β-Sheets Distorted, Sd” value is reported as 8.8 ± 0.5 % and the “β-Sheets Regular, Sr” value stood at 14.4 ± 1.2 %.
Take `COc1cccc(OC)c1C(=O)N[C@@H]1C(=O)N2[C@@H]1SC(C)(C)[C@@H]2C(=O)O` [methicillin sodium]: the “Direct binding to PPARα (change of intrinsic fluorescence)” value on PPARαΔAB [2] (20 mM glucose) is listed as “no binding”.
